Four compounds from ChEMBL document CHEMBL4043299, “Repurposing a Library of Human Cathepsin L Ligands: Identification of Macrocyclic Lactams as Potent Rhodesain and Trypanosoma brucei Inhibitors” (J Med Chem, 2018) can be followed below.

In brackets after ≈: the same amount, converted by molar mass. Activity calls are given as the source filed them. No cut-off for these calls is given here.

Data set [1] concerns Trypanosoma brucei rhodesiense. The data set is described as follows: Antitrypanosomal activity against bloodstream form of Trypanosoma brucei rhodesiense STIB 900 infected in NMRI mouse assessed as reduction of parasitemia at 25 mg/kg, ip bid administered for 4 consecutive days starting 3 days post infection measured 24 hrs post last dose. The format is functional, organism-based. The method, boiled down:
(§1)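 Mice infected with T. b. rhodesiense STIB900 (acute model); dosing from day 3 post-infection on four consecutive days, 25 mg kg⁻¹ i.p. twice daily, 0.1 mL/10 g; three infected-untreated controls; parasitaemia monitored by tail-snip blood smears twice weekly for two weeks, then weekly to day 60; relapse day recorded post-infection.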

A short description of data set [2]: Drug uptake in bloodstream form of Trypanosoma brucei rhodesiense STIB 900 infected NMRI mouse blood at 25 mg/kg, ip bid administered for 4 consecutive days starting 3 days post infection measured at 4 hrs post last dose. Type of data set: ADME, organism-based. Particulars: read-out: Drug uptake.
Data set [3] can be described thus: Drug uptake in bloodstream form of Trypanosoma brucei rhodesiense STIB 900 infected NMRI mouse blood at 25 mg/kg, ip bid administered for 4 consecutive days starting 3 days post infection measured at 1 hr post last dose. Type of data set: ADME, organism-based. Particulars: read-out: Drug uptake.
A short description of data set [4]: Drug uptake in bloodstream form of Trypanosoma brucei rhodesiense STIB 900 infected NMRI mouse blood at 25 mg/kg, ip bid administered for 4 consecutive days starting 3 days post infection measured at 16 hrs post last dose. The format is ADME, organism-based. Particulars: read-out: Drug uptake.
Another data set concerns the target Rhodesain (Trypanosoma brucei rhodesiense, UniProt Q95PM0). Briefly: Inhibition of Trypanosoma brucei rhodesiense rhodesain using Cbz-Phe-Arg-AMC as substrate by fluorimetric method. The method, boiled down: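 Fluorescence-based protease assay. IC50 was converted to Ki by the Cheng-Prusoff equation. Values are the average of two measurements, each run in duplicate.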

In a further data set the test system is Mdr1a. Briefly: Efflux ratio of permeability across pig LLC-PK1 cells expressing mouse Mdr1a at 1 uM after 3.5 hrs by LC-MS/MS analysis. The format is ADME, cell-based, Sus scrofa. In short, it runs like this:
(§2)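 Porcine kidney LLC-PK1 cells stably transfected with human ABCB1 (MDR1) or mouse Abcb1a (Mdr1a). Cells were grown with 10% FCS and 100 ng/mL colchicine and seeded on permeable inserts, then assayed on day 4. Compound was added at 1 μM to the apical or basolateral side, and transport was run in both directions in triplicate at 37 °C, 5% CO2. Donor and receiver were sampled at 3.5 h and quantified by LC–MS/MS. Lucifer yellow was used as the monolayer tightness control.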

In data set [5] the test system is Trypanosoma brucei brucei. Briefly: Antitrypanosomal activity against Trypanosoma brucei brucei TC 221 assessed as parasite growth inhibition after 72 hrs by Alamar blue assay. Type of data set: functional. Particulars: TC 221, 72 h.
Another data set relates to MDR1. Briefly: Efflux ratio of permeability across pig LLC-PK1 cells expressing human MDR1 at 1 uM after 3.5 hrs by LC-MS/MS analysis. Type of data set: ADME, cell-based, Sus scrofa. The method, boiled down: as §2
For another data set, the target named is Procathepsin L (Homo sapiens, UniProt P07711). The data set is described as follows: Inhibition of human CatL using Cbz-Phe-Arg-AMC as substrate measured over 30 mins by fluorimetric method.
Procathepsin L, sequence (P07711 whole entry): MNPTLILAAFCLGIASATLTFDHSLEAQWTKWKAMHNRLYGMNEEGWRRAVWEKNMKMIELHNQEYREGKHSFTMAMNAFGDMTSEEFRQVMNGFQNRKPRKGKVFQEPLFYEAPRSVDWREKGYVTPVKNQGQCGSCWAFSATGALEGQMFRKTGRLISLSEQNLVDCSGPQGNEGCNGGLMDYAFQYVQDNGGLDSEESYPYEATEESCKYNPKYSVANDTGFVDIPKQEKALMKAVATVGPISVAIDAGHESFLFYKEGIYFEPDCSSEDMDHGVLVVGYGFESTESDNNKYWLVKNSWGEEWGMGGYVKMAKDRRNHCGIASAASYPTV
A further data set deals with Cytochrome P450 2C9 (Homo sapiens, UniProt P11712). The data set is described as follows: Inhibition of CYP2C9 in human liver microsomes using MFC as substrate by fluorescence assay.
Cytochrome P450 2C9, sequence (P11712 whole entry, the tested form may be a part): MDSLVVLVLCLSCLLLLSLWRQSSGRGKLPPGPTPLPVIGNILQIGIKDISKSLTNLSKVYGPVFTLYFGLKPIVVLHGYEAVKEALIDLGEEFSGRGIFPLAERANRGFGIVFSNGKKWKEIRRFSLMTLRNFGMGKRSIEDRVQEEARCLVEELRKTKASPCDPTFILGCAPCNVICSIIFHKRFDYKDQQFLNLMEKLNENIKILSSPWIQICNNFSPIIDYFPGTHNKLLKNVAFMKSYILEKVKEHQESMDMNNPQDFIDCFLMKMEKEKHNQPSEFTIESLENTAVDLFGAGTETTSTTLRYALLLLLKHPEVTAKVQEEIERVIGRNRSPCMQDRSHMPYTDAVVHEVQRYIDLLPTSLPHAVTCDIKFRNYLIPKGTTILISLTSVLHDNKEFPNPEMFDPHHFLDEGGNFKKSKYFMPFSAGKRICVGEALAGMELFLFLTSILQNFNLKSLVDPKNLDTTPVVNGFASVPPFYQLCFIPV
Data set [6] can be described thus: Plasma concentration in rat at 3 mg/kg administered via infusion over 30 mins. Type of data set: ADME, organism-based. The following applies: iv. The method, boiled down:
(§3)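 Rats given 3 mg kg⁻¹ by infusion over 30 min, then sacrificed; plasma, brain and CSF concentrations measured; ratios to plasma derived; average of three independent measurements.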

The test system of data set [7] is Trypanosoma brucei rhodesiense. Briefly: Antitrypanosomal activity against bloodstream form of Trypanosoma brucei rhodesiense STIB 900 infected in NMRI mouse assessed as days required to prevent relapse of trypanosome at 25 mg/kg, ip bid administered for 4 consecutive days starting 3 days post infection. The format is functional. In short, it runs like this: as §1

The target in the next data set is Cytochrome P450 2D6 (Homo sapiens, UniProt P10635). The data set is described as follows: Inhibition of CYP2D6 in human liver microsomes using AMMC as substrate by fluorescence assay. The format is ADME.
Cytochrome P450 2D6, sequence (P10635 whole entry): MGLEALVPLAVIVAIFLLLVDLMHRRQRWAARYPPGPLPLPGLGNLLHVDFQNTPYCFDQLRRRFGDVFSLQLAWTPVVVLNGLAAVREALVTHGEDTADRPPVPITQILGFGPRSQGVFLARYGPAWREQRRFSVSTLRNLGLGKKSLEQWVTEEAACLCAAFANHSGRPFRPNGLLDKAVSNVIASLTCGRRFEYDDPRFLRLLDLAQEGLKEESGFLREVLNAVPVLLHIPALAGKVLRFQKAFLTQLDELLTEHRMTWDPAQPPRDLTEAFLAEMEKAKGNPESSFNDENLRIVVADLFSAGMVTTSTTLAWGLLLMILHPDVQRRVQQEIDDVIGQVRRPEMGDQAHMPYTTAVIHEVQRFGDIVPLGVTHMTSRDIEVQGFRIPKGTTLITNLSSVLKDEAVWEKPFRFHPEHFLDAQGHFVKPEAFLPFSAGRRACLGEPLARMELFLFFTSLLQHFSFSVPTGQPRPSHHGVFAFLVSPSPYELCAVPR
The test system of data set [8] is Trypanosoma brucei rhodesiense. The data set is described as follows: Antitrypanosomal activity against bloodstream form of Trypanosoma brucei rhodesiense STIB 900 assessed as parasite growth inhibition incubated for 24 to 48 hrs followed by 72 hrs recovery by Alamar blue assay. Type of data set: functional.
Data set [9] in a line: Solubility of the compound at pH 6.5 by LYSA. The format is physicochemical. The following applies: buffer. In short, it runs like this:
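Lyophilisation solubility assay at pH 6.5.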

Another data set deals with T1, Cathepsin L2 (Homo sapiens, UniProt O60911).
T1 sequence (O60911 whole entry): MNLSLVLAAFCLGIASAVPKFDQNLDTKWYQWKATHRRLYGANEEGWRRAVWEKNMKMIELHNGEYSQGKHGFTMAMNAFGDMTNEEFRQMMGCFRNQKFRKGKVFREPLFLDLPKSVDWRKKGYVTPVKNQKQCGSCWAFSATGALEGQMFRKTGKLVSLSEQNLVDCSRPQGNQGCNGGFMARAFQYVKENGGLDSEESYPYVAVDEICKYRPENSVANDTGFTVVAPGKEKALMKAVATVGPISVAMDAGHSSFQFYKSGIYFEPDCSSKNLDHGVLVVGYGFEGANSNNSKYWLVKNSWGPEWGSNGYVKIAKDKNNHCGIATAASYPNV
Briefly: Inhibition of human cathepsin V.

The nature of data set [10]: Octanol-water intrinsic distribution co-efficient, log D of the compound at 100 uM at pH 7.4 after 16 to 22 hrs by CAMDIS assay. Type of data set: physicochemical. In short, it runs like this:
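Distribution between octanol and aqueous buffer at pH 7.4, CAMDIS carrier-mediated system.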

A short description of data set [11]: Effective permeability of the compound after 15 hrs by PAMPA. Type of data set: physicochemical. Particulars: read-out: Peff.
The nature of data set [12]: Clearance in C57BL/6J mouse administered via iv as bolus dose by LC-MS/MS analysis. Type of data set: ADME, organism-based. The following applies: in vivo. In short, it runs like this: (§4)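 Male adult C57BL/6J mice, single i.v. bolus in N-methylpyrrolidinone/40% aqueous hydroxypropyl-γ-cyclodextrin (30/70); blood at 5, 15, 30 min, 1, 2, 4, 8 h; plasma by centrifugation, stored −20 °C; LC–MS/MS; non-compartmental analysis.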

Data set [13] in a line: Drug uptake in rat brain at 3 mg/kg administered via infusion over 30 mins. The format is ADME, organism-based. Particulars: iv, read-out: Drug uptake. The method, boiled down: as §3
A short description of data set [14]: Half life in C57BL/6J mouse administered via iv as bolus dose by LC-MS/MS analysis. The following applies: in vivo. Type of data set: ADME, organism-based. The method, boiled down:
as §4

For a further data set, the target named is Cytochrome P450 3A4 (Homo sapiens, UniProt P08684). The data set is described as follows: Inhibition of CYP3A4 in human liver microsomes using DBF as substrate by fluorescence assay. Type of data set: ADME.
Cytochrome P450 3A4, sequence (P08684 whole entry): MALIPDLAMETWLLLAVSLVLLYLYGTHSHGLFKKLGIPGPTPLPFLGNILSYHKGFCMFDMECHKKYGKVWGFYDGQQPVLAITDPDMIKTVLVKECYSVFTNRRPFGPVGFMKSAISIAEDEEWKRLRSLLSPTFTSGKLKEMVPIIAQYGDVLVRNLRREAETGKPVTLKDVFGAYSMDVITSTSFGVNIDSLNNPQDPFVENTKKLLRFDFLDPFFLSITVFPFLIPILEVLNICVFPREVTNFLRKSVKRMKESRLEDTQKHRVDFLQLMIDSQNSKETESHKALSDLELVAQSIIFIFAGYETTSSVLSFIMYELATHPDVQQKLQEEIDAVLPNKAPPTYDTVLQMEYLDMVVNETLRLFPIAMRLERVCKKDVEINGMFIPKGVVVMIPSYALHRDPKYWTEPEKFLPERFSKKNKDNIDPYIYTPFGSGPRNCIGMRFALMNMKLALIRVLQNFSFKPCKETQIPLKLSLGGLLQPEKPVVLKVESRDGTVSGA
The nature of data set [15]: Volume of distribution at steady state in C57BL/6J mouse administered via iv as bolus dose by LC-MS/MS analysis. Type of data set: ADME, organism-based. The following applies: in vivo, read-out: Vdss. In short, it runs like this:
as §4

Data set [16] can be described thus: Drug uptake in rat cerebrospinal fluid at 3 mg/kg administered via infusion over 30 mins. The format is ADME, organism-based. Particulars: iv, read-out: Drug uptake. In short, it runs like this:
as §3

A short description of data set [17]: Ratio of drug level in rat CSF to plasma at 3 mg/kg administered via infusion over 30 mins. The following applies: iv.
Data set [18] is described as follows: Ratio of drug level in brain to plasma in C57BL/6J mouse administered via iv as bolus dose by LC-MS/MS analysis.
A further data set deals with Cathepsin B (Homo sapiens, UniProt P07858). Briefly: Inhibition of human cathepsin B.
The test system of data set [19] is Trypanosoma brucei rhodesiense. Briefly: Antitrypanosomal activity against bloodstream form of Trypanosoma brucei rhodesiense STIB 900 infected in NMRI mouse assessed as mouse survival at 25 mg/kg, ip bid administered for 4 consecutive days starting 3 days post infection (reference value: 13 days). The format is functional. In short, it runs like this: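 T. b. rhodesiense STIB900 acute mouse infection model. Dosing was 25 mg/kg i.p. twice daily for 4 consecutive days, starting 3 days post-infection, at 0.1 mL/10 g. Three infected mice served as untreated controls without vehicle. Parasitaemia was followed by tail-blood smears twice weekly for two weeks, then weekly to day 60. Relapse day and mean survival days were recorded.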

In another data set the target is T2, Cathepsin K (Homo sapiens, UniProt P43235).
T2 sequence (P43235 whole entry): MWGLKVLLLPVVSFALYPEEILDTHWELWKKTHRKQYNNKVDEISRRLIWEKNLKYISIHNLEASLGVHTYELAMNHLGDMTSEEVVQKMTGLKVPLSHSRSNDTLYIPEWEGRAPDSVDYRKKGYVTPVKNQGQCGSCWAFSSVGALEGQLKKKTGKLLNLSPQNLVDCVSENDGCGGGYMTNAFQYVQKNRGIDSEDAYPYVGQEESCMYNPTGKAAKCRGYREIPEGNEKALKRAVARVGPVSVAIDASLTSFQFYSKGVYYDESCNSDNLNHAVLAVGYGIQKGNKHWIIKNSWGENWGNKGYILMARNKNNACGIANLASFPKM
Briefly: Inhibition of human cathepsin K.

The nature of data set [20]: Ratio of drug level in rat brain to plasma at 3 mg/kg administered via infusion over 30 mins. Particulars: iv.
The next data set deals with Cathepsin S (Homo sapiens, UniProt P25774). Briefly: Inhibition of human cathepsin S.
Cathepsin S, sequence (P25774 whole entry): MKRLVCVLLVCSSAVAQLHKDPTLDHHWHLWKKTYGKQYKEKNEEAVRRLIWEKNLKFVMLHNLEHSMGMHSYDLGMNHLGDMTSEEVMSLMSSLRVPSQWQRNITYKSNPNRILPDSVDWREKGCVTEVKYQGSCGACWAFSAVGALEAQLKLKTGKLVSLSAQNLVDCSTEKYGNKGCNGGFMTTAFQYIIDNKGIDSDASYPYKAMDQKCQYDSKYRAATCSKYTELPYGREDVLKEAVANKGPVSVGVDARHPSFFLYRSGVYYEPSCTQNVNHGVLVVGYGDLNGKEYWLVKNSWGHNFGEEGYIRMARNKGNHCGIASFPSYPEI
In another data set the test system is L6. Briefly: Cytotoxicity against rat L6 cells after 72 hrs by Alamar blue assay. Type of data set: cell-based. The following applies: Rattus norvegicus, L6, 72 h. The method, boiled down: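 Rat skeletal myoblast L6 cells, growth inhibition; IC50 as average of at least 2 measurements.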
For data set [21], the target named is Rhodesain (Trypanosoma brucei rhodesiense) (UniProt Q95PM0). Briefly: Inhibition of Trypanosoma brucei rhodesiense rhodesain at 20 uM using Cbz-Phe-Arg-AMC as substrate by fluorimetric method relative to control.
Rhodesain (Trypanosoma brucei rhodesiense), sequence (Q95PM0 1-450): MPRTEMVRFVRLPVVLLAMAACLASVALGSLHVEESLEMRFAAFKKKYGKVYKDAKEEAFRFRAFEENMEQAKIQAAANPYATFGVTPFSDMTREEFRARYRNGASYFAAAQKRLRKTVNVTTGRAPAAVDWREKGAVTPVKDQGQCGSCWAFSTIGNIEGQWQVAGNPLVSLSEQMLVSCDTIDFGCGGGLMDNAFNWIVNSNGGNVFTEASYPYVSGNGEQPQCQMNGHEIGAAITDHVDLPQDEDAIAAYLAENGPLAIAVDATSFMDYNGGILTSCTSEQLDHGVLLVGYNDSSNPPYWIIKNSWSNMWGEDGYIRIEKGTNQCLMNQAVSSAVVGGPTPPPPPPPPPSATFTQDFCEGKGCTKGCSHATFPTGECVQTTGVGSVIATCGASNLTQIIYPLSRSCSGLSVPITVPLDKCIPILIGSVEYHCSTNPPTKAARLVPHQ
Data set [22] deals with Trypanosoma brucei rhodesiense. Briefly: Antitrypanosomal activity against bloodstream form of Trypanosoma brucei rhodesiense STIB 900 assessed as parasite growth inhibition after 72 hrs by Alamar blue assay. The format is functional. Particulars: Trypanosoma brucei, STIB 900, 72 h. In short, it runs like this: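 T. b. rhodesiense STIB900 bloodstream trypomastigotes; cell-growth inhibition read by Alamar blue; IC50 as average of at least 2 measurements.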

Rhodesain, sequence (Q95PM0 whole entry): as the sequence (Q95PM0 1-450) above

For `CSc1ccc2c(c1)C(=O)N[C@H](C(=O)NC1(C#N)CC1)Cc1ccc(c(Cl)c1)OC/C=C/CO2`, the result in data set [1] was inactive. Also, the concentration at 4 h in [2] worked out at 66.4 ng/mL. For the same compound, the concentration at 1 h in [3] is 951 ng/mL. Besides, the concentration at 16 h in data set [4] was less than 10 ng/mL.

`N#CC1(NC(=O)[C@@H]2Cc3ccc(c(Cl)c3)OCCCCOc3cc4c(cc3C(=O)N2)CCCC4)CC1`: the Ki on Rhodesain is 26 nM; on Procathepsin L it was 3 nM. Besides, the figures for the efflux ratio at 3.5 h, 1 µM in the data set with Mdr1a and in the data set on MDR1 were 38 and 26, respectively. Besides, in data set [5], the IC50 was 1 nM.

Take `N#CC1(NC(=O)[C@@H]2Cc3ccc(c(Cl)c3)OCCCCOc3cc(C(F)(F)F)ccc3C(=O)N2)CC1`: the 50% inhibitory concentration (IC50) is 16 µM at Cytochrome P450 2C9; 11 µM against Cytochrome P450 2D6; 10 nM in data set [8]; 1040 nM on Cathepsin L2; 4 nM in data set [5]; 43 µM at Cytochrome P450 3A4. Besides, the IC50 against Cathepsin B is 9 µM; against Cathepsin K it was no less than 25 µM; against Cathepsin S, 2700 nM. Besides, in data set [1], the result was Active. The concentration at 0.5 h in [6] stood at 404 ng/mL; in data set [13], 256 ng/g; in data set [16], 2.3 ng/mL. Besides, the Time in [7] worked out at 10.2 days. The Ki is 11 nM at Rhodesain and 10 nM on Procathepsin L. Moreover, in [9], the concentration in solution (solubility) was 12 µg/mL (≈ 23 µM). The figures for the efflux ratio at 3.5 h, 1 µM with Mdr1a and with MDR1 were 53 and 26, respectively. In [10], the logD at 100 µM turned out to be 3.7. The Papp at 15 h in data set [11] is 0.4 ×10⁻⁶ cm/s. This compound also had a clearance in data set [12] of 79 mL/min/kg. In addition, the half-life in data set [14] is 162 min. Also, the Vd in [15] was 7.2 L/kg. The concentration at 4 h in data set [2] is 15.1 ng/mL. Further, the Kp at 0.5 h is 0.006 in [17] and 0.7 in data set [20]. Further, the Kp in [18] was less than 0.5. For the same compound, the Survival in data set [19] came to 16.3 days. In addition, the concentration at 1 h in data set [3] was determined as 237 ng/mL. For the same compound, in [4], the concentration at 16 h worked out at 4.8 ng/mL.

As to `N#CC1(NC(=O)[C@@H]2Cc3ccc(c(-c4cc[nH]n4)c3)OCCCCOc3cc(C(F)(F)F)ccc3C(=O)N2)CC1`, the IC50 in the data set with L6 was greater than 100 µM; in data set [22] it was 140 nM. The same compound displayed an inhibition in [21] of 45%. At Procathepsin L, affinity was put at a Ki of 1360 nM.
